Here are results for ten molecules from ChEMBL document CHEMBL1149184, “Development of a new type of allosteric modulator of muscarinic receptors: hybrids of the antagonist AF-DX 384 and the hexamethonio derivative W84” (J Med Chem, 2004).

The test system of test [1] is Muscarinic acetylcholine receptor M2 (Cavia porcellus). Nature of the test: Emax dissociation towards Muscarinic acetylcholine receptor M2 in guinea pig using [3H]NMS as a radioligand.
Test [2] has the same test system. The test is described as follows: Half-maximally reduction towards muscarinic 2 receptor in guinea pig using [3H]-AF-DX 384 as a radioligand.
Test [3] shares this test system. The test is described as follows: Binding affinity towards Muscarinic acetylcholine receptor M2 in guinea pig using [3H]-AF-DX 384 as a radioligand.
For test [4] the test system is unchanged. Nature of the test: Binding affinity towards Muscarinic acetylcholine receptor M2 in guinea pig using [3H]-NMS as a radioligand.
The test system is the same in test [5]. The test is described as follows: Emax dissociation towards Muscarinic acetylcholine receptor M2 in guinea pig using [3H]AF-DX 384 as a radioligand.
Test [6] has the same test system. Nature of the test: Palpha towards Muscarinic acetylcholine receptor M2 in guinea pig using [3H]-AF-DX 384 as a radioligand.
Test [7] shares this test system. The test is described as follows: Palpha towards Muscarinic acetylcholine receptor M2 in guinea pig using [3H]NMS as a radioligand.
Test [8] shares this test system. Nature of the test: Half-maximal reduction towards Muscarinic acetylcholine receptor M2 in guinea pig using [3H]NMS as a radioligand.
In test [9] the target is T1, Muscarinic acetylcholine receptor M2 (Sus scrofa) (UniProt P06199).
T1 sequence (whole entry): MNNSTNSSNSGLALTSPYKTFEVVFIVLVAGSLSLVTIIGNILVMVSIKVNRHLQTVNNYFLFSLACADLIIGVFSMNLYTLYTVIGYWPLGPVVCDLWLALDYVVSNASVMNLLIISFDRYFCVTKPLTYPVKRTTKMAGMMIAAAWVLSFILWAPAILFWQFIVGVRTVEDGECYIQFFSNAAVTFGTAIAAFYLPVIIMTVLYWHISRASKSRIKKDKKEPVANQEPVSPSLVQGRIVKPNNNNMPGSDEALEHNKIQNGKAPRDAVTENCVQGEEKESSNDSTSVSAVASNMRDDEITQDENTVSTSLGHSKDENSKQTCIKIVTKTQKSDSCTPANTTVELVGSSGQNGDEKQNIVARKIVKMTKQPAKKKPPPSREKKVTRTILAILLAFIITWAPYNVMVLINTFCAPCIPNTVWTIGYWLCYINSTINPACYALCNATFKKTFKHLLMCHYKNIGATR
The test is described as follows: Half-maximal reduction towards Muscarinic acetylcholine receptor M2 in porcine heart using [3H]NMS as a radioligand. Summed up: (§1)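 Dissociation assay at 37 °C on porcine cardiac membranes in Mg/Tris buffer, pH 7.3. Membranes were preincubated 30 min with 0.2 nM [3H]NMS, then dissociation was started with 1 μM atropine ± test compound and tracked for 120 min. Apparent dissociation rate constants k-1 against log concentration were fitted with a four-parameter logistic curve.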

The target of test [10] is T1, Muscarinic acetylcholine receptor M2 (Sus scrofa). Nature of the test: Emax dissociation towards Muscarinic acetylcholine receptor M2 in porcine heart using [3H]NMS as a radioligand. The gist of the method: as §1
The target is the same in test [11]. The test is described as follows: Palpha towards Muscarinic acetylcholine receptor M2 in porcine heart using [3H]NMS as a radioligand. Summed up: (§2)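 Porcine heart membranes with 0.2 nM [3H]NMS at 37 °C in 3 mM MgHPO4 / 50 mM Tris-HCl, pH 7.3, and varying test-compound concentrations. Incubation was 120–360 min to reach equilibrium. Nonspecific binding was taken with 1 μM atropine. Bound label was filtered and counted. Curves were fitted to the ternary complex model of allosteric interaction. Three to four independent experiments.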

Test [12] shares this target. Nature of the test: Binding affinity towards Muscarinic acetylcholine receptor M2 in porcine heart using [3H]NMS as a radioligand. The gist of the method:
as §2

As to `CCC[N+](C)(C)CCCN1C(=O)c2ccccc2C1=O`, the Emax,diss stood at 90% in test [1] and 73% in test [5]. The pEC0.5,diss turned out to be 2.98 in test [2] and 3.76 in test [8]. For the same molecule, the figures for the pKA in test [3] and in test [4] were 4.1 and 3.55, respectively. Besides, the Palpha in test [6] is below -2; in [7] it was -0.78.

In turn, `CCCN(CCCN1C(=O)CCC1=O)CC1CCCCN1CCNC(=O)N1c2ccccc2C(=O)Nc2cccnc21` (stereo not given) showed a pEC0.5,diss in test [9] of 4.95. This molecule came in with an Emax,diss in test [10] of 76%. In test [11], this molecule had a Palpha of -1.8. Moreover, in test [12], the pKA is 8.01.

For `CCCN(CCCCCC[N+](C)(C)CCCN1C(=O)c2ccccc2C1=O)CC1CCCCN1CCNC(=O)N1c2ccccc2C(=O)Nc2cccnc21` (stereo not given), the pEC0.5,diss in [9] was found to be 6.78. The same molecule displayed an Emax,diss in [10] of 100%. The molecule also returned a Palpha in test [11] of -0.58. The pKA in [12] was 6.83.

With `CC[N+](C)(C)CCCN1C(=O)c2ccccc2C1=O`, the Emax,diss in test [1] was found to be 100%; in test [5], 34%. Also, the results for the pEC0.5,diss in [2] and in test [8] were 3.33 and 3.35, respectively. Besides, the pKA in test [3] worked out at 4.44; in test [4] it was 4.12. In addition, the results for the Palpha in [6] and in test [7] were below -2 and -1.03, respectively.

Turning to `CCCCCC[N+](C)(C)CCCN1C(=O)c2ccccc2C1=O`, the Emax,diss in test [1] is 100%; in [5], 82%. Moreover, the pEC0.5,diss worked out at 4.11 in test [2] and 4.06 in test [8]. In addition, the pKA is 5.8 in [3] and 5.08 in test [4]. Moreover, the Palpha in [6] was -1.35; in [7], -1.55.

Take `C[N+](C)(CCCCCC[N+](C)(C)CCCN1C(=O)c2ccccc2C1=O)CCCN1C(=O)CCC1=O`: the Emax,diss in [1] is 100%; in [5] it was 68%. In addition, the pEC0.5,diss in [2] turned out to be 3.67; in [8] it was 4.82. Moreover, the pKA came out at 5.93 in [3] and 5.24 in [4]. In addition, the Palpha is -1.56 in test [6] and -0.49 in test [7].

In the case of `CCCN(CCCN1C(=O)c2ccccc2C1=O)CC1CCCCN1CCNC(=O)N1c2ccccc2C(=O)Nc2cccnc21` (stereo not given), the pEC0.5,diss in test [9] was 6.87. Also, the Emax,diss in test [10] is 100%. In test [11], the Palpha is 1.07. Further, the pKA in test [12] came to 5.89.

`CCCN(CCC)CC1CCCCN1CCNC(=O)N1c2ccccc2C(=O)Nc2cccnc21` (stereo not given) showed a pEC0.5,diss in [9] of 4.65. In [10], this molecule returned an Emax,diss of 100%. For the same molecule, in test [11], the Palpha was below -2. Besides, in [12], the pKA was 8.14.

Regarding `C[N+](C)(C)CCCN1C(=O)c2ccccc2C1=O`, the values for the Emax,diss in test [1] and in test [5] were 100% and 25%, respectively. In addition, the pEC0.5,diss came to 3 in test [2] and 3.21 in test [8]. For the same molecule, the pKA in test [3] came to 4.51; in test [4], 3.95. Moreover, the Palpha in test [6] is below -2; in [7], -1.21.

Turning to `CCCN(CCCCCCN1C(=O)c2ccccc2C1=O)CC1CCCCN1CCNC(=O)N1c2ccccc2C(=O)Nc2cccnc21` (stereo not given), the pEC0.5,diss in test [9] was determined as 6.75. In [10], the Emax,diss came out at 100%. Besides, the Palpha in [11] amounted to 0.05. In addition, the pKA in [12] came out at 6.71.
